What was measured:
Cytochrome P450 3A4 = Cytochrome P450 3A4 (Homo sapiens, UniProt P08684); assay: Inhibition of CYP3A4; format: ADME
Cytochrome P450 2C19 = Cytochrome P450 2C19 (Homo sapiens, UniProt P33261); assay: Inhibition of CYP2C19; format: ADME
Cytochrome P450 1A2 = biological target: T1, Cytochrome P450 1A2 (Homo sapiens, UniProt P05177); assay: Inhibition of CYP1A2; format: ADME
T1 sequence (P05177 whole entry): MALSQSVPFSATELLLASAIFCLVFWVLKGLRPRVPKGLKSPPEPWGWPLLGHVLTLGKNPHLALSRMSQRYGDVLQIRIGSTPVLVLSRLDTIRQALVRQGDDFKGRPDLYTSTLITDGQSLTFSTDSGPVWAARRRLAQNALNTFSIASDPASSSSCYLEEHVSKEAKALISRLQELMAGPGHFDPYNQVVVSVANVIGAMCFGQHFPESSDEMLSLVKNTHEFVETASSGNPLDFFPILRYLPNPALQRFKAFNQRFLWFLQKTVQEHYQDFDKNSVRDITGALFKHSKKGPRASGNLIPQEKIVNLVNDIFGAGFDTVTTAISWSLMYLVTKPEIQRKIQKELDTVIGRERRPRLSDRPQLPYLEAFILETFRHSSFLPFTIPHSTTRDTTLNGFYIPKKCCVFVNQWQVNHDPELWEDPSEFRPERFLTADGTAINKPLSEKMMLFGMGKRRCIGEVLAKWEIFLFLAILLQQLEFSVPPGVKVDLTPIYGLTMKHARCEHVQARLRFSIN

[1] = biological target: T2, Serine/threonine-protein kinase B-raf (Homo sapiens, UniProt P15056, V600E); assay: Inhibition of B-Raf V600E mutant
T2 sequence (P15056 2-766 V600E limits assumed): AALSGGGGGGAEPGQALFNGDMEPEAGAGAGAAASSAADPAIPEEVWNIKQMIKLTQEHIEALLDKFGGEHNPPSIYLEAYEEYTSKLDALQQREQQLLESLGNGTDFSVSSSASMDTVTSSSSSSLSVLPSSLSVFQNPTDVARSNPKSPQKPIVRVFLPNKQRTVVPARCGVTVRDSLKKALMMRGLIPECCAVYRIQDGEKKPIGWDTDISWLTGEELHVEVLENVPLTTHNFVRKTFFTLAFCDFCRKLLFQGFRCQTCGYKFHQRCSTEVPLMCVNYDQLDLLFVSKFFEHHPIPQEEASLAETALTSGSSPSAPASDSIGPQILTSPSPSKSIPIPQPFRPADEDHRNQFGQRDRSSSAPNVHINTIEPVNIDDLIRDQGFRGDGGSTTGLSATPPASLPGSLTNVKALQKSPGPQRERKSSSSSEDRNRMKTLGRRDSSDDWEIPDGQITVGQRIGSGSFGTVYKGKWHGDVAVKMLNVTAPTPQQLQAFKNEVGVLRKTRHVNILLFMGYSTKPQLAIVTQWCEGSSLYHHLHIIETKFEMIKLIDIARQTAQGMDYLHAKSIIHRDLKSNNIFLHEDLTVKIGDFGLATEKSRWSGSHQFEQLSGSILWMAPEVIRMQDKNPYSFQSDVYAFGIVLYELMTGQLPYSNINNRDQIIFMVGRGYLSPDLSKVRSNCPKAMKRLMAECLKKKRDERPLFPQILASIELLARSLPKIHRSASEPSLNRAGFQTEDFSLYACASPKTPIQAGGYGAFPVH

[2] = biological target: T2, Serine/threonine-protein kinase B-raf; assay: Inhibition of B-Raf V600E mutant assessed as inhibition of phosphorylated ERK production by cell based assay
Summary of the method: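 Cell-based readout of phospho-ERK production. The IC50 is the average of three experiments.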

Caco-2 = assay: Permeability ratio of the compound across human Caco2 cells; format: ADME, cell-based
[3] = Permeability of the compound across human Caco2 cells; format: ADME, cell-based; details: caco-2, read-out: permeability
Summary of the method: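 Caco-2 permeability is reported as a class: low (<2 × 10^-6 cm/s), medium (2–8 × 10^-6 cm/s), high (>8 × 10^-6 cm/s).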

[4] = Aqueous solubility of the compound at pH 6.5; format: physicochemical

Chain of Cytochrome P450 2C19 (P33261 whole entry): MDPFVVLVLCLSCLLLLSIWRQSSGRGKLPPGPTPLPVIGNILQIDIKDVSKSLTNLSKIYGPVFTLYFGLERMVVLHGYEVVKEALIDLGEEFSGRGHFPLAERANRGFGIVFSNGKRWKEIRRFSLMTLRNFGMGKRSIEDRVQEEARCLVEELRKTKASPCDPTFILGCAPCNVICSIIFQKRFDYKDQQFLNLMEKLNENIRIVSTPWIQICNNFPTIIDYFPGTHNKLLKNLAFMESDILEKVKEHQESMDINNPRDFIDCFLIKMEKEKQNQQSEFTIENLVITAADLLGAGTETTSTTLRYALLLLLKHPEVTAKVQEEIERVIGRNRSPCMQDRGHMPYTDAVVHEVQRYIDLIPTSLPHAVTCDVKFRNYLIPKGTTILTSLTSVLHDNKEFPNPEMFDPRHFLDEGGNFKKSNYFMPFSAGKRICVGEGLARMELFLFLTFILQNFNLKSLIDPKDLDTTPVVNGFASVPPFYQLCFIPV
Chain of Cytochrome P450 3A4 (P08684 whole entry): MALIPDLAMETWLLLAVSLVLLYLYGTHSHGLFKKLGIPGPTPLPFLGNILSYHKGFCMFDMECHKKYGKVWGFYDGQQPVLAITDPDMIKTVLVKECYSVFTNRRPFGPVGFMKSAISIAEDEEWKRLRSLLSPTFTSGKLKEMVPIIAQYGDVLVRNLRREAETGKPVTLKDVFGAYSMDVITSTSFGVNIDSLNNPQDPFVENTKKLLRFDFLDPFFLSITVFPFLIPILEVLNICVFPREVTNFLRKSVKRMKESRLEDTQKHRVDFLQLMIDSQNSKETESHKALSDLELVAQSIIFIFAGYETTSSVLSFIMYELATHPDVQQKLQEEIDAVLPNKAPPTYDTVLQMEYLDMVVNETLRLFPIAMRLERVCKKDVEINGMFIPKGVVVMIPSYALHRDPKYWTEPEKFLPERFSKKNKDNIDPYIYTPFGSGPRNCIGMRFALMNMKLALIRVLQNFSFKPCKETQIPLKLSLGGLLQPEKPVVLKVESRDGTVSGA

Row | IC50 [1] [nM] | IC50 [2] [nM] | Compound | other results
1 | < 2 | 30 | CCOC(=O)c1oc2cnccc2c1Nc1ccc2c(c1)CC/C2=N/O | IC50 (Cytochrome P450 3A4): 8.3 µM; IC50 (Cytochrome P450 2C19): 1180 nM; IC50 (Cytochrome P450 1A2): > 25000 nM
2 | 1400 |  | NCc1ccc(Nc2c(-c3ccccc3)nc3cnccn23)cc1 | 
3 | 570 | 76000 | Clc1ccc(Nc2c(-c3ccccc3)nc3cnccn23)cc1 | 
4 | 1200 |  | Cc1nc2cnccn2c1Nc1ccc(Cl)cc1 | 
5 | 16 | 3100 | CCOC(=O)c1nc2cnccn2c1Nc1ccc2c(c1)CC/C2=N\O | 
6 | 35 | 19000 | O/N=C1/CCc2cc(Nc3c(-c4ccccc4)nc4cnccn34)ccc21 | 
7 | 47 | 16000 | O/N=C1/CCc2cc(Nc3c(-c4cccnc4)nc4cnccn34)ccc21 | 
8 | 4 | 1400 | O/N=C1/CCc2cc(Nc3c(-c4ccco4)nc4cnccn34)ccc21 | 
9 | 3 | 280 | CCOC(=O)c1sc2cnccc2c1Nc1ccc2c(c1)CC/C2=N/O | IC50 (Cytochrome P450 3A4): 0.05 µM; IC50 (Cytochrome P450 2C19): 129 nM; IC50 (Cytochrome P450 1A2): 616 nM
10 | 40 | 5800 | CN(C)C(=O)c1sc2cnccc2c1Nc1ccc2c(c1)CC/C2=N/O | 
11 | 52 | 8200 | CN(C)CCNC(=O)c1sc2cnccc2c1Nc1ccc2c(c1)CC/C2=N/O | 
12 | 32 | 7300 | O/N=C1/CCc2cc(Nc3csc4cnccc34)ccc21 | 
13 | 3 | 1500 | O/N=C1/CCc2cc(Nc3c(-c4ccccc4)sc4cnccc34)ccc21 | 
14 | 3 | 170 | O/N=C1/CCc2cc(Nc3c(-c4cccnc4)sc4cnccc34)ccc21 | 
15 | < 2 | 140 | CCCC(=O)c1sc2cnccc2c1Nc1ccc2c(c1)CC/C2=N/O | 
16 | 5 | 340 | CN(C)C(=O)c1oc2cnccc2c1Nc1ccc2c(c1)CC/C2=N\O | 
17 | 2 | 40 | CN(C)CCNC(=O)c1oc2cnccc2c1Nc1ccc2c(c1)CC/C2=N\O | Ratio (Caco-2): 0.9; Papp [3]: > 8 ×10⁻⁶ cm/s; solubility [4]: > 1000 µg/mL
18 | 3 | 2000 | Cc1ccc(-c2oc3cnccc3c2Nc2ccc3c(c2)CC/C3=N\O)cc1 | 
19 | < 2 | 150 | O/N=C1\CCc2cc(Nc3c(-c4ccccn4)oc4cnccc34)ccc21 | 
20 | < 2 | 960 | O/N=C1/CCc2cc(Nc3c(-c4cccnc4)oc4cnccc34)ccc21 | 
21 | < 2 | 365 | Cc1cc(-c2oc3cnccc3c2Nc2ccc3c(c2)CC/C3=N\O)no1 | 
22 | 0.2 | 5 | O/N=C1\CCc2cc(Nc3c(-c4ncccn4)oc4cnccc34)ccc21 | Ratio (Caco-2): 0.9; Papp [3]: > 8 ×10⁻⁶ cm/s

Row | Compound | IC50 [1] [nM] | IC50 [2] [nM] | other results
23 | Oc1cc(-c2nc(-c3ccccc3)[nH]c2-c2ccncc2)ccc1Cl | 10 |  | 
